Source: ChEMBL document CHEMBL1828575, “Design, synthesis and antiproliferative activities of biarylolefins based on polyhydroxylated and carbohydrate scaffolds” (Eur J Med Chem, 2011)

Tests used:
Format in all cases: functional
[1] = Antitumor activity against human Hs 578T cells after 48 hrs by SRB assay; conditions: for CC50: read-out: LC50 (the source's name)
Summary of the method: (§1)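 NCI60 panel in RPMI 1640 with 5% FBS and 2 mM L-glutamine. Cells were plated at 5000–40,000/well by doubling time, held 24 h, then time-zero plates were TCA-fixed. Five concentrations (10-fold or half-log dilutions of DMSO stocks) were applied for 48 h at 37 °C, 5% CO2. Cells were fixed with cold TCA (10% final adherent, 16% suspension) and stained with 0.4% SRB. Bound dye was dissolved in 10 mM Tris and read at 515 nm. GI50, TGI and LC50 were calculated per line.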

NCI-H322M = test: Cytotoxicity against human NCI-H322M cells assessed as cellular growth at 10 uM after 48 hrs by SRB assay
Summary of the method: (§2)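 NCI-60 panel lines grown in RPMI 1640 with 5% FBS and 2 mM L-glutamine. Plated at 5000–40,000 cells/well and preincubated 24 h at 37 °C, 5% CO₂, with time-zero plates fixed in TCA. Compounds, dissolved in DMSO and diluted in medium, were applied for 48 h. Cells were TCA-fixed (10% final for adherent, 16% for suspension) and stained with 0.4% SRB in 1% acetic acid. Dye was solubilised in 10 mM Tris base and read at 515 nm; growth was expressed as a percentage of untreated control.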

NCI-H23 = test: Cytotoxicity against human NCI-H23 cells assessed as cellular growth at 10 uM after 48 hrs by SRB assay; summary of the method: as §2
K562 = test: Cytotoxicity against human K562 cells assessed as cellular growth at 10 uM after 48 hrs by SRB assay
Summary of the method: (§3)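 NCI60 single-dose screen of cells in RPMI 1640 with 5% FBS and 2 mM L-glutamine, preincubated 24 h at 37 °C, 5% CO₂. Cells were then exposed 48 h to compound added from DMSO stock. TCA-fixed, stained with 0.4% SRB in 1% acetic acid, dye solubilised in 10 mM Tris base and read at 515 nm. Growth is given as percent of untreated control.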

HOP-62 = test: Cytotoxicity against human HOP62 cells assessed as cellular growth at 10 uM after 48 hrs by SRB assay; summary of the method: as §3
SK-OV-3 = test: Antitumor activity against human SKOV3 cells after 48 hrs by SRB assay; conditions: SK-OV-3, 48 h
Summary of the method: (§4)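 NCI60 panel cells grown in RPMI 1640 with 5% FBS and 2 mM L-glutamine, plated at 5000–40,000 cells/well and preincubated 24 h at 37 °C, 5% CO₂. Compound was added from DMSO at five concentrations, 10-fold or 1/2 log dilutions, then incubated 48 h.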

UACC-257 = test: Antitumor activity against human UACC257 cells after 48 hrs by SRB assay; conditions: UACC-257, 48 h; summary of the method: as §4
UO-31 [2] = test: Cytotoxicity against human UO31 cells assessed as cellular growth at 10 uM after 48 hrs by SRB assay; summary of the method: as §2
SF-295 = test: Cytotoxicity against human SF295 cells assessed as cellular growth at 10 uM after 48 hrs by SRB assay; summary of the method: as §2
ACHN = test: Cytotoxicity against human ACHN cells assessed as cellular growth at 10 uM after 48 hrs by SRB assay; summary of the method: as §3
SNB-75 = test: Antitumor activity against human SNB75 cells after 48 hrs by SRB assay; conditions: SNB-75, 48 h; for CC50: read-out: LC50 (the source's name); summary of the method: as §4
EKVX = test: Cytotoxicity against human EKVX cells assessed as cellular growth at 10 uM after 48 hrs by SRB assay; summary of the method: as §3
MDA-MB-231 = test: Antitumor activity against human MDA-MB-231 cells after 48 hrs by SRB assay; conditions: MDA-MB-231, 48 h; for CC50: read-out: LC50 (the source's name); summary of the method: as §1
BT-549 [3] = test: Antitumor activity against human BT549 cells after 48 hrs by SRB assay; conditions: BT-549, 48 h
Summary of the method: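 NCI60 screen: cells grown in RPMI 1640 with 5% FBS and 2 mM L-glutamine, plated at 5000–40,000 cells/well by doubling time, preincubated 24 h at 37 °C with 5% CO2. Compounds were diluted from DMSO stocks and given for 48 h, at five concentrations for dose response. A time-zero plate was TCA-fixed. Cells were TCA-fixed, stained with 0.4% SRB and read at 515 nm, with growth expressed relative to untreated controls.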

SW-620 = test: Antitumor activity against human SW620 cells after 48 hrs by SRB assay; conditions: SW-620, 48 h; summary of the method: as §4
UO-31 [4] = test: Antitumor activity against human UO31 cells after 48 hrs by SRB assay; conditions: UO-31, 48 h; summary of the method: as §4
PC-3 = test: Cytotoxicity against human PC3 cells assessed as cellular growth at 10 uM after 48 hrs by SRB assay; summary of the method: as §2
UACC-62 = test: Cytotoxicity against human UACC62 cells assessed as cellular growth at 10 uM after 48 hrs by SRB assay; summary of the method: as §2
CCRF-CEM = test: Cytotoxicity against human CCRF-CEM cells assessed as cellular growth at 10 uM after 48 hrs by SRB assay; summary of the method: as §3
OVCAR-5 = test: Antitumor activity against human OVCAR5 cells after 48 hrs by SRB assay; conditions: OVCAR-5, 48 h; summary of the method: as §1
BT-549 [5] = test: Cytotoxicity against human BT549 cells assessed as cellular growth at 10 uM after 48 hrs by SRB assay; summary of the method: as §3
A549 = test: Antitumor activity against human A549 cells after 48 hrs by SRB assay; conditions: A549, 48 h; summary of the method: as §1
HOP-92 = test: Antitumor activity against human HOP92 cells after 48 hrs by SRB assay; conditions: HOP-92, 48 h; for CC50: read-out: LC50 (the source's name); summary of the method: as §1
[6] = read-out: LC50 (the source's name)
[7] = read-out: pLC50 (the source's name) (converted)

COc1ccc(/C(=C2\O[C@@H]([C@H]3COC(C)(C)O3)[C@H]3OC(C)(C)O[C@@H]23)c2cc(OC)c(OC)c(OC)c2)cc1O
GI50 [1]: 4.44 µM
TGI [1]: 53.4 µM
CC50 [1]: > 100 µM
Activity (NCI-H322M): 91.51%
Activity (NCI-H23): 81.18%
Activity (K562): 10.18%
Activity (HOP-62): 91.26%
GI50 (SK-OV-3; read-out: GI50): 12.6 µM
CC50 (SK-OV-3; [6]): > 100 µM
TGI (SK-OV-3; read-out: TGI): 91.7 µM
GI50 (SK-OV-3; read-out: pGI50 (converted)): 12.6 µM
CC50 (SK-OV-3; [7]): > 100 µM
TGI (SK-OV-3; read-out: pTGI (converted)): 91.2 µM
GI50 (UACC-257; read-out: GI50): 39.4 µM
CC50 (UACC-257; [6]): > 100 µM
TGI (UACC-257; read-out: TGI): > 100 µM
GI50 (UACC-257; read-out: pGI50 (converted)): 39.8 µM
CC50 (UACC-257; [7]): > 100 µM
TGI (UACC-257; read-out: pTGI (converted)): > 100 µM
Activity (UO-31 [2]): 123.08%
Activity (SF-295): 77.57%
Activity (ACHN): 49.46%
GI50 (SNB-75): 2.89 µM
TGI (SNB-75): 7.44 µM
CC50 (SNB-75): > 100 µM
Activity (EKVX): 100.52%
GI50 (MDA-MB-231): 6.28 µM
TGI (MDA-MB-231): 69.7 µM
CC50 (MDA-MB-231): > 100 µM
CC50 (BT-549 [3]; [6]): > 100 µM
CC50 (BT-549 [3]; [7]): > 100 µM
GI50 (SW-620; read-out: GI50): 7.28 µM
CC50 (SW-620; [6]): > 100 µM
TGI (SW-620; read-out: TGI): > 100 µM
GI50 (SW-620; read-out: pGI50 (converted)): 7.24 µM
CC50 (SW-620; [7]): > 100 µM
TGI (SW-620; read-out: pTGI): > 100 µM
GI50 (UO-31 [4]; read-out: GI50): 21.7 µM
CC50 (UO-31 [4]; [6]): > 100 µM
TGI (UO-31 [4]; read-out: TGI): 70.4 µM
GI50 (UO-31 [4]; read-out: pGI50 (converted)): 21.9 µM
CC50 (UO-31 [4]; [7]): > 100 µM
TGI (UO-31 [4]; read-out: pTGI (converted)): 70.8 µM
Activity (PC-3): 29.4%
Activity (UACC-62): 82.85%
Activity (CCRF-CEM): 60.8%
GI50 (OVCAR-5; read-out: GI50): 59.6 µM
CC50 (OVCAR-5; [6]): > 100 µM
TGI (OVCAR-5; read-out: TGI): > 100 µM
GI50 (OVCAR-5; read-out: pGI50 (converted)): 60.3 µM
CC50 (OVCAR-5; [7]): > 100 µM
TGI (OVCAR-5; read-out: pTGI (converted)): > 100 µM
Activity (BT-549 [5]): 67.52%
GI50 (A549; read-out: GI50): 22.7 µM
CC50 (A549; [6]): > 100 µM
TGI (A549; read-out: TGI): > 100 µM
GI50 (A549; read-out: pGI50 (converted)): 22.9 µM
CC50 (A549; [7]): > 100 µM
TGI (A549; read-out: pTGI (converted)): > 100 µM
GI50 (HOP-92): 4 µM
TGI (HOP-92): 38.3 µM
CC50 (HOP-92): > 100 µM

COc1cc(/C(=C2\O[C@@H]([C@H]3COC(C)(C)O3)[C@H]3OC(C)(C)O[C@@H]23)c2ccc3ccccc3c2)cc(OC)c1OC
GI50 [1]: 4.44 µM
TGI [1]: 53.4 µM
CC50 [1]: > 100 µM
Activity (NCI-H322M): 55.06%
Activity (NCI-H23): 46.18%
Activity (K562): 28.12%
Activity (HOP-62): 47.96%
GI50 (SK-OV-3; read-out: GI50): 4.37 µM
CC50 (SK-OV-3; [6]): > 100 µM
TGI (SK-OV-3; read-out: TGI): > 100 µM
GI50 (SK-OV-3; read-out: pGI50 (converted)): 17.8 µM
CC50 (SK-OV-3; [7]): > 100 µM
TGI (SK-OV-3; read-out: pTGI (converted)): > 100 µM
GI50 (UACC-257; read-out: GI50): 4.28 µM
CC50 (UACC-257; [6]): > 100 µM
TGI (UACC-257; read-out: TGI): 23.8 µM
GI50 (UACC-257; read-out: pGI50 (converted)): 4.27 µM
CC50 (UACC-257; [7]): > 100 µM
TGI (UACC-257; read-out: pTGI (converted)): 24 µM
Activity (UO-31 [2]): 46.81%
Activity (SF-295): 48.59%
Activity (ACHN): 0.86%
GI50 (SNB-75): 2.89 µM
TGI (SNB-75): 7.44 µM
CC50 (SNB-75): > 100 µM
Activity (EKVX): 53.7%
GI50 (MDA-MB-231): 6.28 µM
TGI (MDA-MB-231): 69.7 µM
CC50 (MDA-MB-231): > 100 µM
CC50 (BT-549 [3]; [6]): > 100 µM
GI50 (BT-549 [3]; read-out: pGI50 (converted)): 3.24 µM
CC50 (BT-549 [3]; [7]): > 100 µM
TGI (BT-549 [3]; read-out: pTGI (converted)): 8.13 µM
GI50 (SW-620; read-out: GI50): 4.31 µM
CC50 (SW-620; [6]): > 100 µM
TGI (SW-620; read-out: TGI): > 100 µM
GI50 (SW-620; read-out: pGI50 (converted)): 4.27 µM
CC50 (SW-620; [7]): > 100 µM
TGI (SW-620; read-out: pTGI): > 100 µM
GI50 (UO-31 [4]; read-out: GI50): 3.47 µM
CC50 (UO-31 [4]; [6]): > 100 µM
TGI (UO-31 [4]; read-out: TGI): > 100 µM
GI50 (UO-31 [4]; read-out: pGI50 (converted)): 3.47 µM
CC50 (UO-31 [4]; [7]): > 100 µM
TGI (UO-31 [4]; read-out: pTGI (converted)): > 100 µM
Activity (PC-3): 26.98%
Activity (UACC-62): 46.5%
Activity (CCRF-CEM): 82.21%
GI50 (OVCAR-5; read-out: GI50): 14 µM
CC50 (OVCAR-5; [6]): > 100 µM
TGI (OVCAR-5; read-out: TGI): > 100 µM
GI50 (OVCAR-5; read-out: pGI50 (converted)): 3.89 µM
CC50 (OVCAR-5; [7]): > 100 µM
TGI (OVCAR-5; read-out: pTGI (converted)): 7.94 µM
Activity (BT-549 [5]): 22.16%
GI50 (A549; read-out: GI50): 3.09 µM
CC50 (A549; [6]): > 100 µM
TGI (A549; read-out: TGI): 9.55 µM
GI50 (A549; read-out: pGI50 (converted)): 3.09 µM
CC50 (A549; [7]): > 100 µM
TGI (A549; read-out: pTGI (converted)): 9.55 µM
GI50 (HOP-92): 2.67 µM
TGI (HOP-92): 13.3 µM
CC50 (HOP-92): > 100 µM
